Laboratory results published in ChEMBL document CHEMBL1212866, “Synthesis and anti-hepatitis C virus activity of novel ethyl 1H-indole-3-carboxylates in vitro” (Bioorg Med Chem, 2010).

Key:
Hepatitis C virus [1] = assay: Antiviral activity against HCV 2a infected in human Huh7.5 cells assessed inhibition of viral entry after 3 days; assay type: functional, Hepacivirus hominis, genotype 2a, Huh-7
Procedure, shortened: (§1)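 Naive Huh-7.5 cells infected with viral particles carrying a subgenomic HCV RNA with a firefly luciferase reporter, then plated in 96-well format with compounds present. Luciferase activity read after three days of incubation. IC50 calculated; single-point lines give % inhibition at 100 µM.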

[2] = Cytotoxicity against human Huh7.5 cells by celltiter-blue viability assay; assay type: cell-based; conditions: Huh-7
Procedure, shortened: (§2)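 Huh-7.5 cells exposed to compounds, and viability estimated by CellTiter-Blue, a resazurin reagent that metabolically active cells reduce to fluorescent resorufin (excitation 579 nm, emission 584 nm). TC50 taken as the 50% cytotoxic concentration; the single-point line reflects testing at 50 µM.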

[3] = Selectivity index, IC50 for human Huh7.5 cells to TC50 for inhibition of HCV 2a entry into human Huh7.5 cells; assay type: functional, Huh-7
Procedure, shortened: (§3)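 Index computed as TC50 divided by IC50. TC50 comes from the CellTiter-Blue viability assay in Huh-7.5 cells. IC50 comes from the luciferase-reporter HCV infection (entry) or replicon (replication) assay in Huh-7.5 cells, read after three days.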

[4] = Selectivity index, IC50 for human Huh7.5 cells to TC50 for inhibition of HCV 2a replication in human Huh7.5 cells; assay type: functional, Huh-7; procedure, shortened: as §3
Hepatitis C virus [5] = assay: Antiviral activity against HCV 2a infected in human Huh7.5 cells assessed inhibition of viral replication after 3 days by luciferase assay; assay type: functional, Hepacivirus hominis, genotype 2a, Huh-7
Procedure, shortened: (§4)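 Huh-7.5 cells transfected with an RNA transcript of a replicon carrying a firefly luciferase reporter, then plated in 96-well plates with compounds present. Luciferase activity measured after three days of incubation. IC50 calculated; single-point lines give % inhibition at 100 µM.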

Hepatitis C virus [6] = assay: Antiviral activity against HCV 2a infected in human Huh7.5 cells assessed inhibition of viral replication at 100 uM after 3 days by luciferase assay; assay type: functional, Hepacivirus hominis; conditions: genotype 2a, Huh-7, 72 h; procedure, shortened: as §4
Hepatitis C virus [7] = assay: Antiviral activity against HCV 2a infected in human Huh7.5 cells assessed inhibition of viral entry at 100uM after 3 days; assay type: functional, Hepacivirus hominis; conditions: genotype 2a, Huh-7, 72 h; procedure, shortened: as §1
[8] = Cytotoxicity against human Huh7.5 cells at 50 uM by celltiter-blue viability assay; assay type: cell-based; conditions: huh-7, 50 µM; procedure, shortened: as §2

Row | Structure (SMILES) | TC50 (Hepatitis C virus [1]) [µM] | IC50 [2] [µM] | Selectivity Index [3] | Selectivity Index [4] | TC50 (Hepatitis C virus [5]) [µM] | inhibition at 100 µM (Hepatitis C virus [6]) [%] | inhibition at 100 µM (Hepatitis C virus [7]) [%] | Activity [8]
1 | CCOC(=O)c1c(CS(=O)(=O)c2ccccc2)n(C)c2ccc(CN(C)C)cc12 | >50 | 10 | >2.6 | >5 | >50 | – | – | –
2 | CCOC(=O)c1c(CS(=O)(=O)c2ccccc2)n(C)c2ccc(CN3CCCC3)cc12 | >50 | 3 | >10 | >16.7 | >50 | 80 | 95 | Non-toxic
3 | CCOC(=O)c1c(CS(=O)(=O)c2ccccc2)n(C)c2ccc(CN3CCN(C)CC3)cc12 | >50 | 4 | >6.3 | >12.5 | >50 | – | – | –
4 | CCOC(=O)c1c(CS(=O)(=O)c2ccccc2)n(C)c2ccc(CN3CCOCC3)cc12 | >50 | 4 | >3.6 | >12.5 | >50 | – | – | –
5 | CCOC(=O)c1c(CS(=O)(=O)c2ccccc2)n(C)c2ccc(CN3CCCNCC3)cc12 | >50 | 12 | >2.4 | >4.2 | >50 | – | – | –
6 | CCOC(=O)c1c(CS(=O)(=O)c2ccccc2)n(C)c2ccc(Cn3ccnc3)cc12 | 23 | 15 | 4.6 | 1.2 | 18 | – | – | –
7 | CCOC(=O)c1c(C)n(C)c2ccc(CN(C)C)cc12 | >50 | 3 | >6.3 | >16.7 | >50 | – | – | –
8 | CCOC(=O)c1c(C)n(C)c2ccc(CN3CCCC3)cc12 | >50 | 5 | >3.8 | >10 | >50 | – | – | –
9 | CCOC(=O)c1c(CSc2ccccc2)n(C)c2cc(Br)c(O)c(CN(C)C)c12 [UMIFENOVIR] | 12 | 1 | 6 | 15 | 15 | – | – | –
